High-throughput results from PubChem.
A selection: hits, their analogues and other compounds. The true share with any hit is near 6.4%.
HUVEC inhibit: inhibitors of human endothelial cell proliferation; HUVEC proliferation, CellTiter-Glo luminescence, 72 h; stronger effect = lower value; AID 648; viability, % at 10 µM (by protocol); 1.1% of 86,000 active;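 active = viability at or below 30%; inactive = viability above 30%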;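 also: 100% = median luminescence of DMSO-only cell control wells on each plate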
H69AR inhibit: growth inhibitors of human H69AR lung tumor cells; H69AR lung tumor viability, ATP luminescence, 72 h; stronger effect = lower value; viability, % at 10 µM; 6% of 85,000 active; AID 598;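 active = viability at or below 40%; inactive = viability above 40%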;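 also: multidrug resistant small cell line overexpressing MRP-1 efflux transporter; 100% = mean luminescence of untreated control wells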
Jurkat viability: reduces viability or proliferation of Jurkat cells. inhibition, % at 4 µM. 1.2% of 56,000 active. AID 463. Jurkat E6.1 viability, ATP luminescence, 48 h;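 active = inhibition above the mean inhibition of all tested compounds plus 3 SD, cut at about 28% in these data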
Ecoli tolC: E. coli tolC mutant growth inhibition. 2.2% of 65,000 active. E. coli BW25113 tolC mutant growth, OD615. growth inhibition, % at 10 µM (by protocol). AID 573;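 active = growth inhibition at or above a cutoff equal to the mean over every tested compound plus 3 SD, cut at about 60% in these data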;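 also: growth measured after 20 h incubation at 37 °C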
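Material: E. coli BW25113 ΔtolC::kan, tolC deletion mutant strain. Measure: percent growth inhibition. Schedule: 37 °C, 20 h exposure. Doses: single-point testing at 10 µM. Signal: A615 absorbance measurement. Buffer or medium: kanamycin-containing LB broth (50 µg/mL).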
Ecoli WT expand: blocks growth of wild type E. coli BW25113; OD600 absorbance; growth inhibition, % at 100 µM; 0.15% of 98,000 active;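 active = growth inhibition above about 50% at one test dose, limit read from the data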;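 also: growth measured after 20 h incubation at 37 °C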
Fibroblast inh: blocks proliferation of human lung fibroblasts | LL 47 human lung fibroblast viability, ATP luminescence; stronger effect = lower value | viability, % at 10 µM | 1.1% of 85,000 active | AID 719;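 active = viability at or below 50% in the single dose screen; inactive = viability above 50%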;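 also: compound exposure lasted 72 h before the ATP readout; 100% = median luminescence of untreated cell-only wells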
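Assay system: human lung fibroblast line LL 47, low passage. Input: 1,150 fibroblasts seeded per well. Times: overnight cell rest, 72 h compound treatment at 37 °C. Evaluation: % viability of median cell-only signal. Technique: luminescent ATP detection, CellTiter-Glo. Control set: cell-only wells, no compound.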
* = called active by the depositor; nt = not tested or not shown.

SMILES | HUVEC inhibit | H69AR inhibit | Jurkat viability | Ecoli tolC | Ecoli WT expand | Fibroblast inh
CCOc1ccccc1C(=O)N1CCC(n2nnc3cc(C(F)(F)F)ccc32)CC1 | 80 | 39* | nt | nt | -1 | 98
CCNc1nc(NCC)nc(-n2nc(C)cc2C)n1 | 102 | 4.7* | 2 | 54 | 9 | 89
CSc1nc2ccc(NS(=O)(=O)c3ccc4c(c3)OCCO4)cc2s1 | 103 | 108 | nt | 100* | -10 | 104
CCOC(=O)c1[nH]c(C)c(C(=O)N2CCc3ccccc32)c1C | 45 | 26* | 97* | 21 | 0 | 49*
Cc1ccc(S(=O)(=O)Nc2ccc(Br)cc2/C=N/n2cnnc2)cc1 | 60 | 71 | 11 | 21 | -5 | 103
Cn1c(=O)c2c(SCc3cccnc3)nc(CC(C)(C)C)nc2n(C)c1=O | 81 | 44 | -8 | 97* | -18 | 97
COc1cccc2cc(-c3nnc(SCC(=O)NCc4ccccc4)n3C)oc12 | 84 | 80 | 1 | -3 | -7 | 95
CCn1c(=O)c2c(nc(SCC(=O)NCC3CCCO3)n2C)n(C)c1=O (configuration not stated) | 103 | 82 | 2 | -14 | -3 | 98
Cc1c(NC(=O)CC(=O)Nc2c(C)n(C)n(-c3ccccc3)c2=O)c(=O)n(-c2ccccc2)n1C | 101 | 85 | 4 | -11 | 6 | 90
CCOC(=O)NC1(C(F)(F)F)C(=O)N(Cc2ccccn2)C2=C1C(=O)CC(C)(C)C2 (configuration not stated) | 97 | 97 | 4 | -22 | -1 | 100
CCN1CCN(S(=O)(=O)c2cc(OCC(=O)NC3CCCCC3)c(C)cc2Cl)CC1 | 99 | 92 | 53* | 10 | 0 | 94
O=C(Nc1ccccc1)c1ccc(S(=O)(=O)N2CCCCC2)cc1 | nt | nt | 6 | 0 | -11 | nt
Cc1c(C#N)c2ccccc2n1CC(=O)N1CCCc2ccccc21 | 92 | 32* | nt | nt | -4 | 93
Cc1onc(-c2ccccc2)c1C(=O)Nc1nnc(N(C)Cc2ccccc2)s1 | 100 | 92 | 9 | 61* | -11 | 91
COc1cc2[nH]c(=O)n(CCC(=O)N3CCN(c4cc(Cl)ccc4C)CC3)c(=O)c2cc1OC | 2.0* | 0.5* | nt | 20 | 1 | 3.0*
CC1=NOC(=O)/C1=C\c1ccc(-c2cc(Cl)ccc2Cl)o1 | 8.2* | 2.0* | nt | nt | -3 | 6.3*
Cn1nc(CC(=O)Nc2ccc3c(c2)OCCO3)c2ccccc2c1=O | nt | nt | 95* | 20 | -6 | nt
Cc1cc(OCc2nc(-c3ccc(NC(=O)c4cccnc4)cc3)no2)ccc1Cl | nt | nt | nt | nt | -1 | nt
CC(=O)Nc1nc(C)nc(-c2ccccc2OC(C)=O)n1 | 100 | 103 | 6 | -16 | 1 | 105
CN(C)CCOc1nc(-c2ccccc2)nc2c1oc1ccccc12 | 4.4* | 2.3* | 8 | 6 | -10 | 30*
Cc1ccccc1-c1nnc(SCc2ccccc2F)o1 | 106 | 105 | -5 | 64* | -9 | nt
COc1ccc(CCNC(=O)C2CCN(Cc3nc(-c4ccc(Cl)cc4)oc3C)CC2)cc1OC | 84 | 101 | -4 | 4 | nt | 100
CCCCCCCC(=O)N/N=C(\C)c1cccnc1 | 93 | 93 | nt | nt | nt | 98
CC1CC1C(=O)OCC(=O)NCc1ccccc1Cl (configuration not stated) | 82 | 29* | 6 | -8 | 6 | 94
CC1CCc2c(sc(NC(=O)C(=O)NCc3ccco3)c2C#N)C1 (configuration not stated) | 96 | 98 | nt | nt | 5 | 103
SMILES | HUVEC inhibit | H69AR inhibit | Jurkat viability | Ecoli tolC | Ecoli WT expand | Fibroblast inh
COc1ccc(Cn2nnnc2C(CC(C)C)N2CCN(c3ccccc3)CC2)cc1 (configuration not stated) | 99 | 83 | 7 | 25 | -15 | 98
Cc1ccc(/C(O)=C/C(=O)C(=O)NNC(=O)C(O)(c2ccccc2)c2ccccc2)cc1 | 78 | 11* | nt | nt | nt | 112
Cc1ccc(C(C)C)c(OCC(=O)Nc2ccc3c(c2)nc(CN2CCCC2)n3C)c1 | 25* | 81 | nt | nt | -3 | 91
COc1ccc(S(=O)(=O)Nc2ccc(S(=O)(=O)N3CCCC3)cc2)cc1 | 99 | 90 | nt | nt | 0 | 102
O=S(=O)(NC12CC3CC(CC(C3)C1)C2)c1ccc(F)cc1 | 112 | 99 | nt | nt | -1 | 97
O=C(COC(=O)C1CCC1)NCc1ccccc1Cl | 102 | 102 | -2 | -12 | 3 | nt
Cc1ccc(-c2cc(-c3ccc(C)o3)nc(N)c2C#N)cc1 | 80 | 37* | -8 | 1 | -1 | 96
Cc1cc(C(=O)Nc2sc3c(c2C#N)CCCC3)no1 | 80 | 27* | 18 | 1 | 2 | 96
COCc1cc(CN2CCN(C)CC2)c(O)c2ncccc12 | 90 | 25* | nt | nt | 14 | 87
CCCc1[nH]nc2c1C(c1cn[nH]c1-c1ccc(F)cc1)C(C#N)=C(N)O2 (configuration not stated) | 74 | 32* | 22 | 17 | nt | 75
Cn1c(CCN2CCCCC2)nc2cc(NS(=O)(=O)c3ccc(Cl)cc3)ccc21 | 104 | 9.8* | 3 | 4 | 4 | 100
O=C(NNC(=O)C1CC(c2cccnc2)=NO1)Nc1cccc(F)c1 (configuration not stated) | nt | nt | nt | nt | 5 | nt
O=C(Nc1ccc(-c2noc(CCc3ccccc3)n2)cc1)c1cccnc1 | 68 | 5.5* | 6 | -16 | -6 | 87
O=C(Nc1ccccc1-c1ccccc1)C12CC3CC(CC(C3)C1)C2 | nt | nt | nt | nt | -5 | nt
COc1ccccc1/C=C/CN1CC(C)OC(C)C1 (configuration not stated) | 103 | 92 | 4 | -19 | -3 | 102
Cc1onc(-c2ccccc2Cl)c1C(=O)N1CCN(c2ccccc2)CC1 | 99 | 20* | 0 | 11 | 5 | 93
Cc1ccccc1-c1nc(CN2CCC(C(=O)NCCC3=CCCCC3)CC2)c(C)o1 | 4.8* | 28* | 2 | 65* | 16 | 76
Cc1cc(C)n2nc(S(=O)(=O)NC3CCCCC3)nc2n1 | nt | nt | -9 | -13 | 8 | nt
O=C(ONc1ccc(N=NC(=O)c2ccccc2O)cc1)c1ccccc1 | 36 | 12* | nt | nt | -25 | 70
O=C(Nc1ccc(CN2CCOCC2)cc1)c1ccc(-c2ccc(Br)cc2)o1 | 45 | 19* | 23 | 100* | -14 | 75
O=C(CCC1COc2ccccc2O1)Nc1ccc(Cl)cn1 (configuration not stated) | 15* | 92 | -4 | 18 | 2 | 87
COC(=O)c1ccc(-c2ncc(-c3cccc4ccccc34)o2)cc1 | 111 | 36* | nt | nt | nt | 109
O=C(NCCCN1CCOCC1)c1ccccc1 | 96 | 96 | nt | nt | 0 | 102
O=C(Nc1ccc(Cl)cc1)N1CCN(c2ccc3nnc(-c4ccc(F)cc4)n3n2)CC1 | nt | nt | 10 | 0 | 2 | nt
CC1CCCCN1C(=O)CSc1nnc(CSc2ncccn2)n1C (configuration not stated) | 108 | 97 | nt | nt | 2 | 103
Cc1ccc2[nH]c(=O)c(CN(CCCN3CCOCC3)Cc3nnnn3C3CCCC3)cc2c1 | 94 | 85 | 5 | -5 | -1 | 89
CCOC(=O)C(NC(=O)c1ccccc1OCC)(Nc1ncccn1)C(F)(F)F (configuration not stated) | 94 | 87 | -3 | 2 | 2 | 92
COc1ccccc1N1CCN(Cc2ccc(O)c3ncccc23)CC1 | nt | nt | nt | nt | 34 | nt
Cc1nc(Cc2nnc(SCc3nc(N)nc(Nc4ccccc4C)n3)o2)cs1 | 108 | 95 | nt | -3 | 7 | 94
